ChEMBL document CHEMBL1782013, “Discovery of Potent and Selective Inhibitors of Calcium-Dependent Protein Kinase 1 (CDPK1) from C. parvum and T. gondii” (ACS Med Chem Lett, 2010)
Calls of active or inactive are those of the source. The calls are words filed in the database; no cut-off is given here.

Columns and labels:
SF-539 = experiment: Cytotoxicity against human SF539 cells up to 10 uM after 48 to 72 hrs by alamar blue assay; type: cell-based
[1] = Cytotoxicity against human CRL8155 cells up to 10 uM after 48 to 72 hrs by alamar blue assay; type: cell-based
HL-60 = experiment: Cytotoxicity against human HL60 cells up to 10 uM after 48 to 72 hrs by alamar blue assay; type: cell-based
HCC 2998 = experiment: Cytotoxicity against human HCC2998 cells up to 10 uM after 48 to 72 hrs by alamar blue assay; type: cell-based
[2] = target: T1, Calmodulin-domain protein kinase 1 (Toxoplasma gondii, UniProt Q9BJF5); type: cell-free, Plasma
T1 sequence (Q9BJF5 whole entry): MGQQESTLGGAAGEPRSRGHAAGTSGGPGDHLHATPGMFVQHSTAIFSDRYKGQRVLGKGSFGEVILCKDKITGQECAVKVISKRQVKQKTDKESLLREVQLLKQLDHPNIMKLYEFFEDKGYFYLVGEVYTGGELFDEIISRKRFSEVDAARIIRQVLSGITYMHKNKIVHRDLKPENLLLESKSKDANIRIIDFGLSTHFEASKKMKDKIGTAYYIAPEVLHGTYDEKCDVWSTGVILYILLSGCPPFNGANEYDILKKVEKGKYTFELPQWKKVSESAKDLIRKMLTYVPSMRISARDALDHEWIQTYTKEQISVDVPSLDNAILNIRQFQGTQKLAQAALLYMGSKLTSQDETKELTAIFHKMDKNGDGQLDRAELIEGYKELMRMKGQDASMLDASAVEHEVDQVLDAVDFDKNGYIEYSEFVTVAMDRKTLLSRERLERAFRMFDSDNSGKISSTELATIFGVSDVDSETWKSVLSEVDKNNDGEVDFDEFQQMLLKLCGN

Cryptosporidium parvum [3] = experiment: Antiparasitic activity against Cryptosporidium parvum sporozoites infected in human HCT8 cells assessed as reduction of parasites level treated immediately after infection measured after 24 hrs; type: functional, organism-based; conditions: HCT-8
In short: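 Human intestinal HCT-8 cells were infected with C. parvum sporozoites, one sporozoite per host cell. Inhibitor was added at varying concentrations at the time of infection. Parasites present were counted 24 h after infection.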

Cryptosporidium parvum [4] = experiment: Antiparasitic activity against Cryptosporidium parvum sporozoites infected in human HCT8 cells assessed as reduction of parasites level treated 1 hr after infection measured after 24 hrs; type: functional, organism-based; conditions: HCT-8
In short: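 HCT-8 human intestinal cells infected with C. parvum sporozoites at a 1:1 ratio of HCT-8 cells to sporozoites. Cultures were exposed to a range of inhibitor concentrations starting 1 h after infection. Parasite numbers were counted after 24 h of infection.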

Toxoplasma gondii = experiment: Antiparasitic activity against Toxoplasma gondii infected in human fibroblasts assessed as reduction of parasite invasion; type: functional, organism-based

SMILES	Activity (SF-539)	Activity [1]	Activity (HL-60)	Activity (HCC 2998)	IC50 [2] [µM]	Activity (Cryptosporidium parvum [3])	Activity (Cryptosporidium parvum [4])	Activity (Toxoplasma gondii)
CC(C)n1nc(-c2ccc(Cl)c(Cl)c2)c2c(N)ncnc21	Non-toxic	Non-toxic	Non-toxic	Non-toxic				
CC(C)n1nc(-c2ccc3ccccc3c2)c2c(N)ncnc21	Non-toxic	Non-toxic	Non-toxic	Non-toxic				
CC(C)n1nc(-c2cnc3ccccc3c2)c2c(N)ncnc21	Non-toxic	Non-toxic	Non-toxic	Non-toxic				
CCOc1ccc2cc(-c3nn(C(C)C)c4ncnc(N)c34)ccc2c1	Non-toxic	Non-toxic	Non-toxic	Non-toxic				
CC(C)n1nc(-c2ccc3c(c2)sc2ccccc23)c2c(N)ncnc21					> 3			
Nc1ncnc2c1c(Cc1cccc3ccccc13)nn2CC1CCNCC1	Non-toxic	Non-toxic	Non-toxic	Non-toxic				
COc1ccc2cc(-c3nn(C(C)C)c4ncnc(N)c34)ccc2c1	Non-toxic	Non-toxic	Non-toxic	Non-toxic				
CC(C)n1nc(Cc2cccc3ccccc23)c2c(N)ncnc21	Non-toxic	Non-toxic	Non-toxic	Non-toxic		Dose-dependent effect	Dose-dependent effect	Active
CCN1CCC(n2nc(Cc3cccc4ccccc34)c3c(N)ncnc32)CC1	Non-toxic	Non-toxic	Non-toxic	Non-toxic				
CCN1CCC(CCn2nc(Cc3cccc4ccccc34)c3c(N)ncnc32)CC1	Non-toxic	Non-toxic	Non-toxic	Non-toxic				
CC(C)c1cccc(-c2nn(C(C)C)c3ncnc(N)c23)c1	Non-toxic	Non-toxic	Non-toxic	Non-toxic				
CC(C)(C)n1nc(Cc2cccc3ccccc23)c2c(N)ncnc21	Non-toxic	Non-toxic	Non-toxic	Non-toxic				
CCN1CCC(Cn2nc(Cc3cccc4ccccc34)c3c(N)ncnc32)CC1	Non-toxic	Non-toxic	Non-toxic	Non-toxic				
CC(C)(C)n1nc(-c2ccc3ccccc3c2)c2c(N)ncnc21	Non-toxic	Non-toxic	Non-toxic	Non-toxic		Dose-dependent effect	Dose-dependent effect	Active
CC(C)(C)n1nc(-c2cccc3ccccc23)c2c(N)ncnc21	Non-toxic	Non-toxic	Non-toxic	Non-toxic		Dose-dependent effect	Dose-dependent effect	
CS(=O)(=O)N1CCC(n2nc(Cc3cccc4ccccc34)c3c(N)ncnc32)CC1	Non-toxic	Non-toxic	Non-toxic	Non-toxic				
